Source: PubChem BioAssay
Most compounds without a hit are left out; they make up all but 4.7% or so of the library.
RGS4 act = potentiators or activators of RGS4. B-score at 10 µM. hit rate 0.92% among 310,000. HEK293 M3R/inducible RGS4, carbachol calcium flux Fluo4; active compounds read low. AID 463111;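 active = B-score of the integrated calcium signal more than 4 SD below the library mean, with starting fluorescence not abnormally high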;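 note: negative B-score means reduced calcium response which marks RGS4 activation or potentiation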
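Material: Inducible-RGS4 HEK293 cells carrying M3 receptor; also added: carbachol at ECmax as muscarinic agonist stimulus; incubation: compound preincubation 20 min at room temperature before agonist; signal: Fluo4-AM (2 µM) calcium-flux fluorescence, kinetic read; measure: integrated calcium ratio converted to B score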
MrgX1 ag = human MrgX1 receptor agonism, primary screen. Q96LB2. MrgX1-HEK293 cells, Fluo-4 calcium fluorescence, agonist mode; active compounds read high. B-score at 10 µM. hit rate 0.44% among 310,000;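 active = calcium response B-score plate-corrected fluorescence ratio at least 3 library SD, with starting fluorescence B-score inside 5 SD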
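Material: MrgX1-expressing HEK293 cells / Dosing: compound as first of three additions / Incubation: overnight seeding, then 1 h dark dye loading / Signal: Fluo-4 NW calcium fluorescence / Evaluation: B-scored fluorescence response ratio / Benchmarks: positive and negative control wells on each plate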
RGS4 inh = human RGS4 inhibition; P49798; AID 463165; HEK293 M3R/RGS4 inducible, Fluo-4 calcium flux; active compounds read high; triggered by carbachol at its EC20; B-score at 10 µM; hit rate 0.45% among 310,000;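 active = B-score, a plate-corrected calcium signal, over three deviations above library mean, with baseline fluorescence within five deviations of library mean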;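 note: RGS4 expression induced by doxycycline in cells with stable M3 receptor; B-score is computed from the integrated fluorescence ratio over baseline after carbachol; higher B-score means a larger calcium signal and so more RGS4 inhibition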
MrgX1 allo act = human MrgX1 positive allosteric modulation, primary screen. Q96LB2. MrgX1-HEK293, Fluo-4 calcium flux, FDSS; active compounds read high. B-score at 10 µM. hit rate 0.63% among 310,000. AID 588675;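 active = plate-corrected calcium response at least 3 library SD above typical, normal starting fluorescence, not activating the receptor alone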;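 note: compound read alongside a low EC10 to EC30 dose of BAM8-22 agonist; peak minus trough fluorescence over baseline measured at the second addition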
MrgX1 antag = antagonists of human MrgX1 receptor | MRGX1-HEK293 calcium flux, Fluo-4, BAM8-22 antagonism; active compounds read low | B-score at 10 µM | hit rate 1.3% among 310,000 | Q96LB2;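 active = calcium-response B-score plate-corrected more than 3 library SD below zero, starting fluorescence within 5 deviations, no agonist response on first addition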;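 note: peak minus trough fluorescence over baseline after final BAM8-22 challenge near maximal dose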
Cl transport mod = modulators of human KCC2 chloride dependent transport; Q9H2X9; KCC2 cells, thallium flux FluoZin-2 fluorescence; B-score of Tl+ flux slope (higher = more flux/activation; lower = inhibition) at 10 µM; hit rate 2.2% among 190,000; AID 1456;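 active = thallium flux slope and its plate-corrected score both differing from the plate sample mean at a set confidence after two filtering rounds, in either direction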;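 note: slope of fluorescence scaled to starting intensity during 10 to 20 s after thallium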
KCC2 secondary = confirmation of human KCC2 transport modulators; hit rate 15% among 3,700; HEK293-KCC2, thallium flux, FluoZin2 fluorescence; active compounds read high; shares compounds with Cl transport mod; normalised thallium flux (F/F0 slope) at 10 µM;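 active = thallium flux slope above the same plate's solvent-only control mean plus 3 SD; inconclusive = the two replicate wells disagree; inactive = no significant difference from solvent-only control wells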
KCC2 bumet counter = thallium flux despite bumetanide block in KCC2 cells, secondary assay 3 | shares compounds with Cl transport mod | HEK293-KCC2 + bumetanide/ouabain, thallium flux FluoZin2; active compounds read high | normalized thallium flux at 10 µM | hit rate 49% among 3,700;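 active = thallium entry rate above the same plate's blocked-transporter control wells by more than 3 SD; inconclusive = the two repeat wells disagree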;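 note: raw slope of fluorescence over initial fluorescence between 10 and 20 s after thallium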
KCC2 secondary2 = confirmation of human KCC2 transport modulators. HEK293-KCC2, thallium flux FluoZin2 fluorescence; actives lie on both sides; F/F0 rise rate, 10–20 s post-thallium. AID 1715. hit rate 23% among 3,700. normalized thallium flux at 10 µM. shares compounds with Cl transport mod;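 active = thallium flux slope more than 3 SD above or below the plate's solvent-only control mean, mostly below; inconclusive = the two repeat wells disagreed; inactive = no significant shift from solvent-only controls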;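 note: raw slope with 0.1% DMSO as baseline and bumetanide as block control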
HEK counter1 = counter-screen for KCC2 modulators: effect in parental HEK293 cells; shares compounds with Cl transport mod; thallium flux FluoZin2, ouabain; baseline-ratio fluorescence slope, 10–20 s after thallium; thallium flux rate (normalised fluorescence) at 10 µM; hit rate 46% among 3,700;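 active = thallium flux rate significantly above the same plate's solvent-only control wells, beyond their mean plus 3 SD; inconclusive = the two replicate wells gave conflicting results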
KCC2 retest ouab = KCC2 (human) modulation, ouabain retest; shares compounds with Cl transport mod; HEK293-KCC2, thallium flux FluoZin2 fluorescence; bidirectional: low = inhibitor, high = activator; raw Tl+ flux slope (below DMSO = inhibition, above = activation) at 10 µM; hit rate 48% among 3,700;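 active = thallium flux slope beyond 3 SD from same-plate DMSO control mean in most replicates, usually higher, sometimes lower; inconclusive = repeat tests gave conflicting results; inactive = no significant difference from controls in most replicates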;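 note: slope of initial-normalized fluorescence between seconds 10 and 20 after thallium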
HEK293 Tl flux2 = counter-screen for KCC2 modulators: effect in parental HEK293 cells; hit rate 33% among 3,700; thallium flux FluoZin-2 fluorescence slope; shares compounds with Cl transport mod; thallium flux slope at 10 µM; AID 1718;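 active = thallium flux slope above the same plate's solvent-control mean plus 3 SD in both duplicate wells; inconclusive = duplicate wells that disagreed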;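 note: run without ouabain in cells lacking the KCC2 cotransporter; slope of fluorescence scaled to its starting value between 10 and 20 s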
Starred values were filed as active, the others as inactive; i = inactive; ? = inconclusive; · = not tested or not shown.

SMILES	RGS4 act	MrgX1 ag	RGS4 inh	MrgX1 allo act	MrgX1 antag	Cl transport mod	KCC2 secondary	KCC2 bumet counter	KCC2 secondary2	HEK counter1	KCC2 retest ouab	HEK293 Tl flux2
N#CC(C#N)=C(Nc1ccc(F)cc1)SCc1cccc(F)c1	i	i	i	i	i	-5.05*	0.00497	?	0.0247*	?	0.014*	0.00905*
Cc1nn(-c2nc3ccccc3[nH]2)c(N)c1-c1ccccc1	i	i	i	i	i	2.55*	0.00639	0.0123*	0.032	0.0106*	?	0.0139*
CC(=O)c1cccc(NC(=S)NC(=O)Cc2ccc(Cl)cc2)c1	i	i	i	i	i	·	·	·	·	·	·	·
COc1cccc(CNC(=O)CN2C(=O)c3ccccc3S2(=O)=O)c1	i	i	i	i	i	·	·	·	·	·	·	·
Cc1ccccc1N(CC(=O)NCCSc1ccccn1)S(=O)(=O)c1ccccc1	i	i	i	i	i	-2.86*	0.008	0.00597	0.0306	0.00705	0.0192	0.0098
O=S(=O)(Nc1nc2ccccc2nc1N1CCN(c2ccccn2)CC1)c1ccc(Cl)cc1	·	·	·	·	·	-3.1*	0.00475	0.00482	0.0239*	0.00689	?	0.0103
Cc1ccc(-n2[nH]c(C)c(/C=N/c3cccc(C)n3)c2=O)cc1	i	i	i	i	i	4.91*	0.00749	0.0128*	0.032	0.0129*	?	0.011
COc1ccc(C2/C=C\CN(CC3CC3)CC(=O)N2Cc2ccc(F)cc2)cc1 (configuration not stated)	i	i	i	i	i	-3.44*	0.00699	0.0063	0.0314	0.00733	0.0169*	0.0106
CCN(C(=O)Cc1c(C(=O)O)n(C)c2ccccc12)c1cc(OC)ccc1OC	i	i	i	i	i	·	·	·	·	·	·	·
S=c1[nH]nc(-c2ccccc2)n1/N=C/c1cccs1	i	i	i	i	i	·	0.00563	0.04*	0.0428*	0.0246*	0.0369*	0.0265*
CN(CCCC[C@H](CNCc1ccc(-c2ccccc2)cc1)N1C[C@H](c2ccccc2)N(CCc2ccc(Cl)c(Cl)c2)C(=O)C1=O)Cc1ccc(-c2ccccc2)cc1	·	·	·	·	·	2.57	·	·	·	·	·	·
Cc1cccc(C=Nc2ccccc2C(N)=O)c1	i	i	i	i	i	-4.75*	0.00502	0.00483	0.03	0.00736	0.0184	0.0106
CCCCOc1ccc(C(=O)NCC(=O)NCC(c2ccc(OC)cc2)N2CCCC2)cc1 (configuration not stated)	i	i	i	i	i	·	·	·	·	·	·	·
Cc1ccc(C)c(S(=O)(=O)N2CCN(C(=O)C3CCN(C(=O)c4ccc(F)cc4)CC3)CC2)c1	i	i	i	i	i	·	·	·	·	·	·	·
CCc1c(C)nc(SCC(=O)NNC(=O)c2ccco2)[nH]c1=O	i	i	i	i	i	·	·	·	·	·	·	·
CCc1cccc(NC(=O)C2CCN(S(=O)(=O)c3ccc4[nH]c(=O)ccc4c3)CC2)c1	i	i	i	i	i	·	·	·	·	·	·	·
CC(CC(=O)NCCc1ccc(F)cc1)c1ccccc1 (configuration not stated)	i	i	i	i	i	·	·	·	·	·	·	·
CC1CCc2c(sc(NC(=O)COC(=O)c3ccc(O)cc3)c2C#N)C1 (configuration not stated)	i	i	i	i	i	2.75	·	·	·	·	·	·
C/C(Cc1ccccc1)=N\NC(=O)CNC(=O)c1ccc(F)cc1	i	i	i	i	i	·	·	·	·	·	·	·
COC(=O)Nc1ccc(S(=O)(=O)NC2CCCCC2)cc1	i	i	i	i	i	·	·	·	·	·	·	·
COc1ccccc1CCNC(=O)C(=O)Nc1cc2c3c(c1)CC(=O)N3CCC2	i	i	i	i	i	·	·	·	·	·	·	·
Cc1ccc(SCCNC(=O)c2ccc(C)c(S(=O)(=O)Nc3ccccc3C)c2)cc1	i	i	i	i	i	·	0.00815	?	0.0267	0.00641	0.0146*	0.0102
CCCCC(=O)N1C/C=C\C(c2ccc(OC)cc2)N(Cc2ccc(F)cc2)C(=O)C1 (configuration not stated)	i	i	i	i	i	-2.77*	0.00878	0.00505	0.033	0.00757	0.019	0.0109
CCCN1CCN(CCCNC(=O)CN2C(=O)C(CC)Oc3ccccc32)CC1 (configuration not stated)	i	i	i	i	i	·	·	·	·	·	·	·
Cc1c(N/N=C(\C#N)C(=O)c2ccc(Cl)cc2)c(=O)n(-c2ccccc2)n1C	i	i	i	i	i	0.292	·	·	·	·	·	·
Cc1ccc(CNC(=O)[C@H](Cc2ccccc2)NC(=O)C2CCNCC2)cc1	i	i	i	i	i	·	·	·	·	·	·	·
Cc1snnc1C(=O)NC(=S)Nc1ccccc1	i	i	i	i	i	52.2*	0.0265*	0.0893*	?	0.0467*	0.0642*	0.0145*
O=C(CCc1nnc(-c2ccc(-c3ccccc3)cc2)o1)NCCc1ccccn1	i	i	i	i	i	-3.22*	0.00823	0.00737	0.0372	0.00417	?	?
Cc1cc2ccccn2c1C(=S)NC(=O)c1ccccc1	i	i	i	i	i	65.5*	0.02*	0.144*	0.101*	0.12*	0.121*	0.105*
Cn1nnc(NC(=S)NC(=O)c2ccc(-c3ccc(Br)cc3)o2)n1	i	i	i	i	i	5.2*	0.0141*	0.0177*	0.0316	0.0167*	?	0.0121
